Results from ChEMBL document CHEMBL1123616, “Thromboxane synthase inhibitors. Synthesis and pharmacological activity of (R)-, (S)-, and (+/-)-2,2-dimethyl-6-[2-(1H-imidazol-1-yl)-1-[[(4-methoxyphenyl)- methoxy]methyl]ethoxy]hexanoic acids” (J Med Chem, 1987).

Key:
Type in all cases: functional
[1] = biological target: T1, Thromboxane-A synthase (Homo sapiens, UniProt P24557); test: Inhibition of Thromboxane B2 formation in collagen-stimulated human platelets in platelet rich plasma.
T1 sequence (P24557 whole entry): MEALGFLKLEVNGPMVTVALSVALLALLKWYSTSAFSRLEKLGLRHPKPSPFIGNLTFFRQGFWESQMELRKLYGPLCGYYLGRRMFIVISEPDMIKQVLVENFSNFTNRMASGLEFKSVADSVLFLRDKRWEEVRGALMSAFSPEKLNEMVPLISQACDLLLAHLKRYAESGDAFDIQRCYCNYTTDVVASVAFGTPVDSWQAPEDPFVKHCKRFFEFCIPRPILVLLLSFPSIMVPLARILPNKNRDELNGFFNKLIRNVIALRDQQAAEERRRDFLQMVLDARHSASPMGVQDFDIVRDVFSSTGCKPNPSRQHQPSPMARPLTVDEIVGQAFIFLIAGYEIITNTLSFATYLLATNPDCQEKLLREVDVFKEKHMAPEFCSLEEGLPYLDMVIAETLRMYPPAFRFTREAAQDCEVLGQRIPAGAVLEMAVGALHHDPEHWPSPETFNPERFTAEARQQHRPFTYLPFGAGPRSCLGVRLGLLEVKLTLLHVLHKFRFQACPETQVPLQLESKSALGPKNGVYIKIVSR

[2] = tested on: Cavia porcellus; test: Inhibition of Collagen-induced Thromboxane (TXB2) in guinea pig whole blood ex vivo by oral 30 mg/kg administration of test compound.
Outline: (§1)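 Male Dunkin-Hartley guinea pigs (300-350 g), fasted overnight, dosed orally by gavage in 50% PEG 400/50% carboxymethylcellulose vehicle. Pentobarbitone anaesthesia 10 min before bleed at 1 h post-dose. Aortic blood was taken into citrate and stirred at 37 °C. Collagen (10 μg/mL) was added and incubated 5 min, then stopped with indomethacin. Plasma TxB2 was measured by RIA and normalized to 5.0×10^8 platelets/mL. Groups of ≥4 animals.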

[3] = tested on: Cavia porcellus; test: Inhibition of Collagen-induced serum Thromboxane (TXB2) in guinea pig whole blood ex vivo after 30 mg/kg oral administration of compound.; outline: as §1
[4] = tested on: Cavia porcellus; test: Inhibition of Collagen-induced Thromboxane (TXB2) in guinea pig whole blood ex vivo after 1 hr of 30 mg/kg oral administration of compound.; outline: as §1
[5] = tested on: Cavia porcellus; test: Inhibition of Collagen-induced serum Thromboxane (TXB2) generation in guinea pig whole blood ex vivo after 10 mg/kg oral administration of compound.; outline: as §1
[6] = tested on: Cavia porcellus; test: Inhibition of Collagen-induced Thromboxane (TXB2) generation in guinea pig whole blood ex vivo by oral 10 mg/kg administration of test compound.; outline: as §1
[7] = tested on: Cavia porcellus; test: Dose-related effect was determined 1 hr after oral administration in guinea pig and expressed as ED50 value; outline: as §1
[8] = tested on: Cavia porcellus; test: Inhibition of Collagen-induced Thromboxane (TXB2) in guinea pig whole blood ex vivo after 1 hr of 30 mg/kg oral administration of compound; outline: as §1
[9] = tested on: Cavia porcellus; test: Inhibition of Collagen-induced serum Thromboxane (TXB2) in guinea pig whole blood ex vivo after 10 mg/kg oral administration of compound.; outline: as §1
[10] = tested on: Cavia porcellus; test: Inhibition of Collagen-induced Thromboxane (TXB2) in guinea pig whole blood ex vivo after 1 hr of 10 mg/kg oral administration of compound.; outline: as §1

Compound	IC50 [1] [nM]	Thromboxane B2 (TxB2) [2] [pg 0.1ml-1 500x10^3]	inhibition in vivo at 30 mg/kg [3] [%]	also measured
CCOC(=O)CCCCCCC(COCc1ccc(OC)cc1)Cn1ccnc1 (stereo unspecified)	1000	683	53	
COc1ccc(COCC(Cn2ccnc2)OCCCCC(C)(C)C(=O)O)cc1 (racemic)	120	153	87	ED50 [4]: 3.4 mg/kg
CCOC(=O)CCCCCCOC(COCc1ccc(OC)cc1)Cn1ccnc1 (stereo unspecified)	4000	2720	33	
COc1ccc(COC[C@H](Cn2ccnc2)OCCCCC(C)(C)C(=O)O)cc1	36			inhibition in vivo at 10 mg/kg [5]: 95%; Thromboxane B2 (TxB2) [6]: 61.9 pg 0.1ml-1 500x10^3; ED50 [7]: 1.4 mg/kg
O=C(O)c1ccc(OCCn2ccnc2)cc1 [DAZOXIBEN]		674	54	ED50 [4]: 9.3 mg/kg
COc1ccc(COCC(Cn2ccnc2)OCCCCC(=O)O)cc1 (stereo unspecified)	730	1047	43	
CCOC(=O)CCCCCOC(COCc1ccc(OC)cc1)Cn1ccnc1 (stereo unspecified)	120	750	63	ED50 [8]: 13.5 mg/kg
COc1ccc(COCC(CCCCCCC(=O)O)Cn2ccnc2)cc1 (stereo unspecified)	1430	1620	-18	
CCOC(=O)C(C)(C)CCCCOC(COCc1ccc(OC)cc1)Cn1ccnc1 (stereo unspecified)	17600	55	97	ED50 [4]: 6.7 mg/kg
COc1ccc2c(c1)c(CC(=O)O)c(C)n2C(=O)c1ccc(Cl)cc1 [INDOMETHACIN]				Thromboxane B2 (TxB2) [6]: 27 pg 0.1ml-1 500x10^3; inhibition in vivo at 10 mg/kg [9]: 99%; ED50 at 10 mg/kg [10]: < 10 mg/kg
COc1ccc(COCC(Cn2ccnc2)OCCCCCCC(=O)O)cc1 (stereo unspecified)	1890	923	25	
COc1ccc(COCC(Cn2ccnc2)OCCC/C=C/C(=O)O)cc1 (stereo unspecified)	8330	1302	4	
COc1ccc(COCC(Cn2ccnc2)OCCCCCCC(C)(C)C(=O)O)cc1 (stereo unspecified)	> 20000			
COc1ccc(COC[C@@H](Cn2ccnc2)OCCCCC(C)(C)C(=O)O)cc1	420	572	71	ED50 [4]: 12 mg/kg
CCOC(=O)CCC/C=C/CC(COCc1ccc(OC)cc1)Cn1ccnc1 (stereo unspecified)	390	1265	23	
COc1ccc(COCC(Cn2ccnc2)OCCCCCC(=O)O)cc1 (stereo unspecified)	560	130	82	ED50 [4]: 10.5 mg/kg
CCOC(=O)CCCCOC(COCc1ccc(OC)cc1)Cn1ccnc1 (stereo unspecified)	750	2018	-11	
CCOC(=O)/C=C/CCCOC(COCc1ccc(OC)cc1)Cn1ccnc1 (stereo unspecified)	10000			
